Measurements taken from the array DNA melting data of Ke et al. (doi:10.1101/2024.01.08.574731).

Assays:
[1] = folding enthalpy; higher = less favourable; fluorescence melt of hairpins on a sequencing array, two-state fit; details: sodium 0.088 M
Outline: (§1)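 Folding enthalpy and melting temperature were estimated with bootstrapped two-state fits and combined across four replicates by inverse-variance weighting, with fitted temperatures raised by 9.35 °C to match UV melts. The data were Cy3 fluorescence of library hairpins, with annealed Cy3 and quencher oligos, on a sequenced MiSeq flow cell in 50 mM Na-HEPES pH 8.0, 25 mM NaCl, imaged in 2.5 °C steps up to 60 °C and normalised to pre-quench Cy3 and control constructs.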

[2] = melting temperature; fluorescence melt of hairpins on a sequencing array, two-state fit, raised by 9.35 °C to match UV melts; details: sodium 0.088 M
Outline: as §1

| Sequence | folding enthalpy [1] [kcal/mol] | Tm [2] [°C] |
| --- | --- | --- |
| GATCAGGAATCTGATC ((((((....)))))) | -41.8 | 54.8 |
| GATCAGGACCTGATC ((((((...)))))) | -40.4 | 49.6 |
| GATCAGGATTCTGATC ((((((....)))))) | -38.6 | 49.8 |
| GATCAGGCCTCTGATC ((((((....)))))) | -49.2 | 52.1 |
| GATCAGGGACTGATC ((((((...)))))) | -39.5 | 59.6 |
| GATCAGGGGCCTGATC ((((((....)))))) | -33.1 | 53 |
| GATCAGGGTCCTGATC ((((((....)))))) | -37.9 | 52.7 |
| GATCAGGGTGCTGATC ((((((....)))))) | -31.2 | 51.5 |
| GATCAGGTTCCTGATC ((((((....)))))) | -47.5 | 53.7 |
| GATCAGGTTTCTGATC ((((((....)))))) | -46.7 | 51.8 |
| GATCAGTAAACTGATC ((((((....)))))) | -37.4 | 50.8 |
| GATCAGTAACTGATC ((((((...)))))) | -37.8 | 47.9 |
| GATCAGTAGCTGATC ((((((...)))))) | -35.8 | 48.3 |
| GATCAGTAGTCTGATC ((((((....)))))) | -37 | 50.2 |
| GATCAGTATCCTGATC ((((((....)))))) | -33.3 | 48.7 |
| GATCAGTATCTGATC ((((((...)))))) | -34.9 | 48.5 |
| GATCAGTCACCTGATC ((((((....)))))) | -36.4 | 49.6 |
| GATCAGTCGACTGATC ((((((....)))))) | -53.5 | 55.5 |
| GATCAGTCTCCTGATC ((((((....)))))) | -39.1 | 49.4 |
| GATCAGTGAGCTGATC ((((((....)))))) | -36.1 | 56.2 |
| GATCAGTGCACTGATC ((((((....)))))) | -58.7 | 56.3 |
| GATCAGTGCTCTGATC ((((((....)))))) | -26.4 | 52.1 |
| GATCAGTGGGCTGATC ((((((....)))))) | -48.6 | 54.4 |
| GATCAGTGTACTGATC ((((((....)))))) | -33.1 | 59.1 |

| Sequence | folding enthalpy [1] [kcal/mol] | Tm [2] [°C] |
| --- | --- | --- |
| GATCAGTTAACTGATC ((((((....)))))) | -40.5 | 54.4 |
| GATCAGTTAGCTGATC ((((((....)))))) | -40.2 | 53.1 |
| GATCAGTTTACTGATC ((((((....)))))) | -49.2 | 59.6 |
| GATCAGTTTCTGATC ((((((...)))))) | -43.7 | 50.8 |
| GATCATAAAAATGATC ((((((....)))))) | -27.4 | 36.8 |
| GATCATAACGATGATC ((((((....)))))) | -31.5 | 45.9 |
| GATCATAATAATGATC ((((((....)))))) | -35.4 | 45.4 |
| GATCATAATTATGATC ((((((....)))))) | -42 | 47.8 |
| GATCATACAGATGATC ((((((....)))))) | -35.8 | 44.4 |
| GATCATACCAATGATC ((((((....)))))) | -39.4 | 48.4 |
| GATCATACCCATGATC ((((((....)))))) | -38.6 | 46.5 |
| GATCATACTTATGATC ((((((....)))))) | -37 | 48.5 |
| GATCATAGGAATGATC ((((((....)))))) | -26 | 44.3 |
| GATCATATCAATGATC ((((((....)))))) | -27.9 | 48.3 |
| GATCATATCATGATC ((((((...)))))) | -37.2 | 50.4 |
| GATCATATCGATGATC ((((((....)))))) | -34.3 | 47.4 |
| GATCATATCTATGATC ((((((....)))))) | -41.6 | 48.5 |
| GATCATATGAATGATC ((((((....)))))) | -31.7 | 45.7 |
| GATCATCAAATGATC ((((((...)))))) | -25.1 | 41.1 |
| GATCATCAAGATGATC ((((((....)))))) | -40.4 | 49.8 |
| GATCATCACTATGATC ((((((....)))))) | -31.3 | 48.6 |
| GATCATCATAATGATC ((((((....)))))) | -36.3 | 47.1 |
| GATCATCATTATGATC ((((((....)))))) | -34.6 | 46.8 |
| GATCATCCATATGATC ((((((....)))))) | -34.9 | 47 |

| Sequence | folding enthalpy [1] [kcal/mol] | Tm [2] [°C] |
| --- | --- | --- |
| GATCATCCCAATGATC ((((((....)))))) | -36.2 | 48.2 |
| GATCATCCGATGATC ((((((...)))))) | -33.3 | 46.8 |
| GATCATCCGTATGATC ((((((....)))))) | -38.9 | 47.8 |
| GATCATCCTGATGATC ((((((....)))))) | -41.7 | 54.5 |
| GATCATCGAATGATC ((((((...)))))) | -25.6 | 43.6 |
| GATCATCGAGATGATC ((((((....)))))) | -45.2 | 54.2 |
| GATCATCGGCATGATC ((((((....)))))) | -32 | 44.7 |
| GATCATCTACATGATC ((((((....)))))) | -38.5 | 46.2 |
| GATCATCTCTATGATC ((((((....)))))) | -38.9 | 47.1 |
| GATCATCTGATGATC ((((((...)))))) | -37.5 | 46.3 |
| GATCATGAATATGATC ((((((....)))))) | -46.8 | 54.5 |
| GATCATGATCATGATC ((((((....)))))) | -52.3 | 51.4 |
| GATCATGATGATGATC ((((((....)))))) | -32.3 | 47.5 |
| GATCATGCAATGATC ((((((...)))))) | -46 | 59.2 |
| GATCATGCATATGATC ((((((....)))))) | -55.8 | 55.4 |
| GATCATGCCCATGATC ((((((....)))))) | -43 | 53.5 |
| GATCATGCGAAAGCAATC (((..(((....)))))) | -9.85 | 22.5 |
| GATCATGCGCATGATC ((((((....)))))) | -57.1 | 57.2 |
| GATCATGCTAATGATC ((((((....)))))) | -42.7 | 57.2 |
| GATCATGCTATGATC ((((((...)))))) | -27.9 | 49.9 |
| GATCATGGCTATGATC ((((((....)))))) | -40.6 | 53.7 |
| GATCATGGTATGATC ((((((...)))))) | -36.3 | 48.9 |
| GATCATGTAATGATC ((((((...)))))) | -39.8 | 57.4 |
| GATCATGTCAATGATC ((((((....)))))) | -40 | 56.9 |

| Sequence | folding enthalpy [1] [kcal/mol] | Tm [2] [°C] |
| --- | --- | --- |
| GATCATTAATATGATC ((((((....)))))) | -37.1 | 45.5 |
| GATCATTAGAATGATC ((((((....)))))) | -28.6 | 45.8 |
| GATCATTATATGATC ((((((...)))))) | -40.2 | 48.8 |
| GATCATTCAGATGATC ((((((....)))))) | -36.9 | 46.9 |
| GATCATTCGTATGATC ((((((....)))))) | -33.3 | 48.1 |
| GATCATTCTTATGATC ((((((....)))))) | -40.9 | 48.6 |
| GATCATTGCAATGATC ((((((....)))))) | -44.8 | 52.3 |
| GATCATTGCTATGATC ((((((....)))))) | -36 | 47.8 |
| GATCATTGGGATGATC ((((((....)))))) | -38.8 | 49.5 |
| GATCATTGTATGATC ((((((...)))))) | -30.9 | 49.5 |
| GATCATTTAAATGATC ((((((....)))))) | -46.3 | 48.4 |
| GATCATTTCAATGATC ((((((....)))))) | -42.2 | 52.3 |
| GATCATTTTAATGATC ((((((....)))))) | -53.2 | 53.6 |
| GATCCAAAAATGGATC ((((((....)))))) | -26.4 | 42.9 |
| GATCCAAACCTGGATC ((((((....)))))) | -40.8 | 49.8 |
| GATCCAAACGTGGATC ((((((....)))))) | -37.4 | 49 |
| GATCCAAACTGGATC ((((((...)))))) | -43 | 50.4 |
| GATCCAAATCTGGATC ((((((....)))))) | -33.8 | 47.4 |
| GATCCAACACTGGATC ((((((....)))))) | -43 | 48.1 |
| GATCCAACCATGGATC ((((((....)))))) | -35.5 | 50 |
| GATCCAACTCTGGATC ((((((....)))))) | -30.9 | 49.2 |
| GATCCAAGATTGGATC ((((((....)))))) | -40 | 50.3 |
| GATCCAAGTATGGATC ((((((....)))))) | -36.5 | 50.3 |
| GATCCAAGTTTGGATC ((((((....)))))) | -41.1 | 52.1 |
